# Test results: ChEMBL document CHEMBL3244197, “Mercaptoimidazolylpropionic acid hydrobromide. Inhibition of tadpole collagenase and related properties” (J Med Chem, 1978)
# The source made the active and inactive calls. No cut-off for these calls is given here.
# Key:
# [1] = Half life of the compound in phosphate buffer with 214 ml/min oxygen flow assessed as oxidation at 0.25 mM by Ellman's method; format: physicochemical
# Method in brief: (§1)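 35 mL sample, 0.1 M phosphate buffer pH 7.4, oxygen-saturated; water-vapour-saturated O2 bubbled through via gas dispersion tube at 20 °C. 200 µL aliquots withdrawn over time; remaining SH titre measured by quantitative Ellman determination; half-time in hours.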
# [2] = Half life of the compound in phosphate buffer with 400 ml/min oxygen flow assessed as oxidation at 0.14 mM by Ellman's method; format: physicochemical; method in brief: as §1
# [3] = (§2) Inhibition of Rana catesbeiana tadpole collagenase using lathyritic rat skin collagen as substrate after 41 hrs by radial diffusion assay; details: read-out: I50
# Method in brief: (§3)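 Enzyme cultured from tadpole tail fin and back skin, purified by ammonium sulfate precipitation and Sephadex G-200, concentrated 20-fold by ultrafiltration at 4 °C. Gel: Tris-buffered pH 7.6, 1% agarose with 0.1% collagen, set 2 h at 20 °C, held ≥40 h at 4 °C. Wells (3.0 mm) received 15 µL enzyme ± inhibitor. Incubation 41 h at 28 °C, then 2 h at 37 °C. Lysis-zone diameter read as radial diffusion units; concentration for 50% inhibition taken.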
# [4] = tested on: Bacillus subtilis; test: Mutagenicity in repair-deficient Bacillus subtilis assessed as growth inhibition at 0.1 M; format: toxicity, organism-based; details: in vivo
# Method in brief: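 Repair-deficient tester strains exposed to test compound at 0.10 M, with chloroacetaldehyde (0.10 M) as mutagen reference; growth inhibition scored.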
# [5] = tested on: Mus musculus; test: Toxicity in Swiss-Wistar mouse assessed as body weight gain at 189 mg/kg, ip after 3 days (reference value: 20%); format: organism-based; parameters: dose 189 mg/kg, route intraperitoneal; details: in vivo, 72 h
# [6] = tested on: Mus musculus; test: Toxicity in Swiss-Wistar mouse assessed as body weight gain at 418 mg/kg, ip after 3 days (reference value: 20%); format: organism-based; parameters: dose 418 mg/kg, route intraperitoneal; details: in vivo, 72 h
# [7] = tested on: Mus musculus; test: Toxicity in Swiss-Wistar mouse assessed as body weight gain at 885 mg/kg, ip after 3 days (reference value: 20%); format: organism-based; parameters: dose 885 mg/kg, route intraperitoneal; details: in vivo, 72 h
# [8] = tested on: Mus musculus; test: Toxicity in Swiss-Wistar mouse assessed as body weight gain at 1980 mg/kg, ip after 3 days (reference value: 20%); format: organism-based; parameters: dose 1980 mg/kg, route intraperitoneal; details: in vivo, 72 h
# [9] = tested on: Mus musculus; test: Toxicity in Swiss-Wistar mouse assessed as change in health condition at 189 to 1980 mg/kg, ip after 7 days; format: organism-based; parameters: dose 189-1980 mg/kg, route intraperitoneal; details: in vivo, 168 h
# [10] = species on record: Rana catesbeiana; test: as §2; method in brief: as §3
# [11] = Half life of the compound in phosphate buffer with 200 ml/min oxygen flow assessed as oxidation at 0.28 mM by Ellman's method; format: physicochemical; method in brief: as §1
# [12] = Half life of the compound in phosphate buffer with 350 ml/min oxygen flow assessed as oxidation at 0.27 mM by Ellman's method; format: physicochemical; method in brief: as §1
# [13] = Half life of the compound in phosphate buffer with 214 ml/min oxygen flow assessed as oxidation at 0.24 mM by Ellman's method; format: physicochemical; method in brief: as §1
# [14] = Half life of the compound in phosphate buffer with 360 ml/min oxygen flow assessed as oxidation at 0.16 mM by Ellman's method; format: physicochemical; method in brief: as §1
structure (smiles),measurement,setting,value
Br.O=C(O)C(S)Cc1cnc[nH]1 (racemic),half-life at 250 µM,[1],12.7 h
same,half-life at 140 µM,[2],8.7 h
same,IC50,[3],3.8 mM
same,Activity,[4],Non-toxic
same,Activity,[5],22%
same,Activity,[6],18%
same,Activity,[7],23%
same,Activity,[8],18%
same,Activity,[9],Non-toxic
O=C(O)C(Br)Cc1cnc[nH]1 (racemic),I50,[10],inactive
CC(=O)N[C@@H](CS)C(=O)O [ACETYLCYSTEINE],half-life at 280 µM,[11],12.8 h
same,half-life at 270 µM,[12],10.9 h
same,IC50,[3],≥ 100 mM
N[C@@H](CS)C(=O)O [CYSTEINE],half-life at 240 µM,[13],6.4 h
same,half-life at 160 µM,[14],5.3 h
same,IC50,[3],8.7 mM
N[C@@H](Cc1c[nH]cn1)C(=O)O [HISTIDINE],IC50,[3],≥ 100 mM
